Columns and labels:
Assay type in all cases: functional
[1] = test system: Mus musculus; test: Analgesic activity in mouse assessed as increase in paw withdrawal latency at 50 mg/kg after 120 mins by hot plate test (reference value: 6.07 +/- 0.057 secs)
[2] = test system: Rattus norvegicus; test: Antiinflammatory activity in rat assessed as inhibition of carrageenan-induced paw oedema at 50 mg/kg after 180 mins relative to untreated control; details: 3 h
In short: (§1)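 Carrageenan-induced hind-paw oedema (Winter method). The text names both rats and mice. Test agents dosed at 100 mg/kg body weight, reference at 50 mg/kg body weight. Paw thickness measured in mm at 60 and 180 min after carrageenan injection. Percent oedema inhibition calculated against the saline control group. Six animals per group, mean ± SD. One-way ANOVA with Newman-Keuls test.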

[3] = test system: Rattus norvegicus; test: Antiinflammatory activity in rat assessed as inhibition of carrageenan-induced paw oedema at 50 mg/kg after 60 mins relative to untreated control; details: 1 h; in short: as §1

Question: For `CC(C)=CCN1CC[C@]2(C)c3cc(O)ccc3C[C@H]1[C@H]2C` [(+)-PENTAZOCINE], which Time [1] is on record?
Answer: 14.1 s

Question: For `O=C(O)Cc1ccccc1Nc1c(Cl)cccc1Cl` [DICLOFENAC], which inhibition in vivo at 50 mg/kg [2] is on record?
Answer: 45.8%

Question: And the inhibition in vivo at 50 mg/kg [3]?
Answer: 44.5%

From ChEMBL document CHEMBL2331523, “Regioselective synthesis of isoxazole-mercaptobenzimidazole hybrids and their in vivo analgesic and anti-inflammatory activity studies” (2013)
